{
  "source": "paper PMC12126168",
  "about": "(Drug Design, Development and Therapy, 2025)",
  "key": {"[1]": {"test": "Single-dose pharmacokinetics in SD rats", "assay_type": "in vivo", "settings": "after gavage or tail vein injection of V12", "outline": "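Male SD rats (240–280 g), 4 groups of 3. Compound in DMSO/castor oil/saline 5%/5%/90%, dosed 1 mg/kg i.v. or 10 mg/kg orally. Blood drawn from fundus venous plexus at 2, 5, 15, 30 min and 1, 2, 4, 8, 24 h into heparin tubes, then centrifuged at 4°C for plasma. Plasma levels measured by LC-MS/MS with non-compartmental analysis.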"}, "[2]": {"test": "Body weight of nude mice after oral administration", "assay_type": "in vivo", "settings": "oral doses 100 mg/kg and 300 mg/kg"}, "various tumor cell lines": {"test_system": "various tumor cell lines", "test": "Antiproliferative activity on various tumor cell lines", "assay_type": "cell-based", "settings": "read-out: IC50 against a variety of cell lines", "outline": "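Cells seeded at 1000 per well in 18 μL medium and pre-incubated 24 h at 37°C, 5% CO2. Test compound in DMSO (final DMSO <0.1%) added at 10 points, 2-fold dilutions from 10 μM, then cultured 72 h. Cell-Titer glo reagent added and […]. Inhibition computed per concentration and IC50 obtained from sigmoid curve fit.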"}},
  "data": [
    {"smiles": "CONC(=O)c1cccc2c1cc(C)n2-c1nc2c(c(NCc3ccccc3)n1)CCCN2", "note": "[V12, 1-(4-(Benzylamino)-5,6,7,8-Tetrahydropyrido[2,3-D]pyrimidin-2-Yl)-N-Methoxy-2-Methyl-1H-Indole-4-Carboxamide]", "values": [
      {"measurement": "metabolism in vivo", "setting": "[1]", "result": "rapidly metabolizes into V13"},
      {"measurement": "body weight of the nude mice", "setting": "[2]", "result": "comparable to that of the control group"},
      {"measurement": "IC50", "setting": "various tumor cell lines", "result": "< 1000", "unit": "nM"}
    ]},
    {"smiles": "Cc1cc2c(C(=O)O)cccc2n1-c1nc2c(c(NCc3ccccc3)n1)CCCN2", "note": "[V13, 1-(4-(Benzylamino)-5,6,7,8-Tetrahydropyrido[2,3-D]pyrimidin-2-Yl)-2-Methyl-1H-Indole-4-Carboxylic Acid]", "values": [
      {"measurement": "IC50", "setting": "various tumor cell lines", "result": "< 1000", "unit": "nM"}
    ]}
  ]
}
